Legend:
[1] = In vivo oral gavage study, blood; set-up: species or system New Zealand White rabbits; conditions: male rabbits, 60 g HED
Outline: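 Male adult New Zealand White rabbits (3.0 ± 0.3 kg) on high-fibre diet, fasted ~16 h, stratified by body weight, n=6/group. Free or pea-protein-nanoparticle-encapsulated test compound was given by oral gavage at 60 g per 70 kg adult HED, scaled by rabbit body-surface-area factors to an individual per-kg dose. Marginal ear vein blood was sampled pre-dose to 24 h (11 time-points); BHB was measured by assay kit.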

rats = conditions: 14 to 21 g/kg bw/day; cited from earlier work

C[C@@H](O)CC(=O)OCC(O)CO (stereo partly drawn) [KM, (R)-3-hydroxybutyrate monoglyceride]
[BHB]max [1]: 1.33 mmol/L | MRT ([1]; blood BHB): 6.60 h | Tmax ([1]; blood BHB): 0.75 h | systemic toxicity in vivo (rats): no systemic toxicity

— publication PMC12744579 (Nanotechnology, Science and Applications, 2025)
